Compound activity deposited in PubChem by several laboratories.
Shown are actives, neighbours in structure and some others; about 3.1% of the full set was active somewhere.
PHOSPHO1 inh: PHOSPHO1 (human) inhibition | Q8TCT1 | recombinant PHOSPHO1, absorbance phosphatase assay | inhibition, % at 13.3 µM | hit rate 1.1% among 290,000 | AID 1565; in the data active = inhibition above about 60%
Target sequence (Q8TCT1 whole entry, looked up): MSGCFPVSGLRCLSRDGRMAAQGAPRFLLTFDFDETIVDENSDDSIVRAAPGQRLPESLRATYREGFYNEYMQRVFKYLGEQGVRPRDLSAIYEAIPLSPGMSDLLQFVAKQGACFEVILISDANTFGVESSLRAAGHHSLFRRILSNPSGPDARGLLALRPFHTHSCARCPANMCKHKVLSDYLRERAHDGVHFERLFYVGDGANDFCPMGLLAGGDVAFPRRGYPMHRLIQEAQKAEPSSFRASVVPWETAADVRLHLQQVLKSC
IMP-1 inh: blocks Pseudomonas aeruginosa IMP-1 metallo-beta-lactamase; purified IMP-1, nitrocefin hydrolysis, epi-absorbance fluorescence; hit rate 0.45% among 290,000; inhibition, % at 5.6 µM;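 active = inhibition above the mean plus 3 SD of all compounds in the same screening run, cut at about 4.5% in these data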
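System: Purified IMP-1 | Read-out basis: Percent enzyme inhibition | Controls: IMP-1 with DMSO as 0%, enzyme-free DMSO as 100% | Replicates: One well per compound | Doses: 5.6 µM nominal single concentration | Detection: Epi-absorbance fluorescence, 480 nm excitation, 530 nm emission | Incubation: 25 °C, 15 min preincubation, 25 min reaction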
HCV core dimer: HCV core protein dimerization inhibition; TR-FRET GST/Flag-core106 dimerization, 1536-well; hit rate 0.33% among 300,000; inhibition, % at 5 µM;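 active = inhibition above the mean of all tested compounds plus 3 SD, set per screening campaign, cut at about 45% in these data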
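Assay system: tagged HCV core106 pair (GST and Flag); medium: KF-containing HEPES buffer, pH 7.45, DTT, CHAPS, BSA; also added: Eu donor and XL665 acceptor anti-tag antibodies; dosing: 5 µM single dose; timing: compound-protein-antibody incubation 4 h at 22.5 °C; signal: TR-FRET 671 and 617 nm emission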
HCV NS3 hel inh: HCV NS3 helicase inhibition; hit rate 0.56% among 290,000; NS3 helicase DNA unwinding, Cy5 molecular beacon fluorescence; inhibition, % at 10.9 µM;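 active = inhibition above the mean of all tested compounds plus 3 SD, set per campaign, cut at about 35% in these data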
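Measured by: Cy5 fluorescence, 0 and 60 min reads / Assay system: NS3 helicase fragment of HCV / Control set: low DMSO, high thioflavine S at 110 µM / Times: 1 h reaction at 25 °C, ATP-initiated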
SUMO HTRF inh: blocks human SUMOylation mediated by UBC9; P63279; HTRF SUMOylation assay, SAE1/SAE2 + UBC9, in vitro; inhibition, % at 35 µM; hit rate 0.36% among 290,000; AID 2006; in the data active = inhibition above about 50%, passing the limit was not always enough
Target sequence (P63279 whole entry, looked up): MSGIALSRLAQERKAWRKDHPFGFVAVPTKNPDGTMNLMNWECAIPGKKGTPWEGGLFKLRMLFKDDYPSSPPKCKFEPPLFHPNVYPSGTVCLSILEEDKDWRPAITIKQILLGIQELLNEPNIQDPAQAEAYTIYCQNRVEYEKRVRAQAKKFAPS
VIM-2 inhibitor: inhibitors of Pseudomonas aeruginosa VIM-2 metallo-beta-lactamase | purified VIM-2, nitrocefin hydrolysis, epi-absorbance fluorescence | inhibition, % at 5.6 µM | hit rate 0.89% among 290,000 | AID 1527;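 active = inhibition above the mean of all tested compounds plus 3 SD, cutoff set per screening run, cut at about 7.5% in these data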;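 also: red hydrolysis product quenches plate fluorescence so inhibitors raise well fluorescence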
Each line names hits and unclear results; the compound was inactive in the other large screens; ! = not confirmed by another sample.

Cc1ccc(S(=O)(=O)N2CCCCC2C(=O)N2CCN(c3ccccc3F)CC2)cc1 (stereo unspecified)	none
CN(C)S(=O)(=O)c1ccc(C(=O)NCc2ccccn2)cc1	PHOSPHO1 inh 62
Cc1cccc(NC(=O)CSc2n[nH]c(-c3ccncc3)n2)c1C	none
COc1ccc(CCN(C)Cc2nc(Cc3ccc(OC)c(OC)c3)no2)cc1OC	none
CC1CCCC2(C1)NC(=S)N(c1ccccc1)N2 (stereo unspecified)	none
CCN1CCN(C(=O)c2ccc3c(Cl)c4c(nc3c2)CCCC4)CC1	VIM-2 inhibitor 8.2
COc1ccc(CC(=O)Oc2ccccc2[N+](=O)[O-])cc1	IMP-1 inh 13
Brc1cc(Br)c2nc(-c3cccs3)ccc2c1	HCV core dimer 48
C=CCNC(=O)CSc1nnc(-c2ccccc2Cl)n1-c1c(C)n(C)n(-c2ccccc2)c1=O	none
COc1ccc(-c2cc(C(=O)Nc3ccc(C)c(C)c3)no2)cc1	PHOSPHO1 inh 61
CCCCn1c(SCC(=O)N2CCN(c3ccccc3)CC2)nc2ccsc2c1=O	PHOSPHO1 inh 78
Cc1ccc(C(C(=O)NC2CCCCC2)N(Cc2ccccc2)C(=O)Cc2c[nH]c3ccccc23)o1 (stereo unspecified)	none
C/C(=N\NC(=O)CSc1nc2ccccc2s1)c1ccco1	none
Cc1ccc(C2C(C#N)=C(N)SC(N)=C2C#N)o1	PHOSPHO1 inh 102, HCV core dimer 46
Nc1ccccc1S(=O)(=O)C(F)F	none
COc1ccc(-c2oc(=O)n(C)c2-c2ccc(OC)cc2)cc1	PHOSPHO1 inh 61
COC(=O)c1c(N)n(-c2ccc(NC(C)=O)cc2)c2nc3ccccc3nc12	none
Cn1c(-c2sc3ccccc3c2Cl)n[nH]c1=S	PHOSPHO1 inh 94.5
NC(=S)Nc1ccc(Oc2ccc(NC(N)=S)cc2)cc1	IMP-1 inh 14.6
COc1ccc(S(=O)(=O)N(C(=O)C(C)C)c2ccc3oc(=O)sc3c2)cc1	PHOSPHO1 inh 97
COc1cccc(-n2sc3c(c2=S)-c2cc(OC)ccc2NC3(C)C)c1	PHOSPHO1 inh 88
Cc1ccc2nc3c(cc2c1)CN(Cc1ccco1)C(=NCC1CCCO1)S3 (stereo unspecified)	none
Cc1ccc(-c2nnn(CC(=O)NC3CCCc4ccccc43)n2)cc1 (stereo unspecified)	PHOSPHO1 inh 62
Cc1cccc(N2CC(C(=O)Nc3nnc(SCC(=O)Nc4nccs4)s3)CC2=O)c1 (stereo unspecified)	HCV core dimer 50.1
O=[N+]([O-])c1ccc(C(O)CSC(=S)N2CCCCC2)cc1 (stereo unspecified)	none
CCNC(=O)Oc1ccc[nH]c1=O	SUMO HTRF inh 88
COc1ccc(/C=C/C(=O)NC(=S)Nc2ccc(C(=O)O)cc2)cc1	PHOSPHO1 inh 67.2
CN(C)/C=N/c1nc2nccc(-c3ccc(F)cc3)n2n1	SUMO HTRF inh 52
Cc1ccc(/C=C/C2=Cc3c(sc(NC(=O)CSc4n[nH]c(N)n4)c3C#N)C(C)(C)C2)o1	HCV core dimer 89, HCV NS3 hel inh 45, SUMO HTRF inh 70
CCOC(=O)C1=C(C)NC(C)=C(C(=O)OCC)C1C(=O)OCC(=O)NCCc1ccc(S(N)(=O)=O)cc1	none (no result: PHOSPHO1 inh, IMP-1 inh, HCV NS3 hel inh, SUMO HTRF inh, VIM-2 inhibitor)
CCCc1cc(=O)oc2cc(OCC(=O)NCCCn3ccnc3)ccc12	VIM-2 inhibitor 9.0
CCNc1ccccc(C(=O)/C=C/c2ccc3c(c2)OCO3)c1=O	HCV core dimer 50.2
COC(=O)c1cc2nc(-c3ccccc3)cc(C)n2n1	none
COc1cccc(N2CC(C(=O)Nc3nnc(SCc4ccccn4)s3)CC2=O)c1 (stereo unspecified)	none
CCn1c(SCC(=O)N2CCN(c3ccccc3)CC2)nc2c(c1=O)SC(C)C2 (stereo unspecified)	IMP-1 inh 4.9
O=C(c1cc2nc(-c3ccccc3)cc(C(F)(F)F)n2n1)N1CCOCC1	none
CCOc1ncc(S(=O)(=O)N2CCN(CC)CC2)cc1C(=O)O	none
O=C(Cn1cc([N+](=O)[O-])cn1)N1CCc2ccccc21	none
COc1ccc(N2CCN(CCNC(=O)c3ccc4c(c3)[nH]c(=S)n3c5ccccc5nc43)CC2)cc1	none
O=C(OCC(=O)c1c[nH]c2ccccc12)c1ccco1	none
COc1ccc(C(=O)c2c(C(F)(F)F)oc3c2C(=O)c2ccccc2C3=O)cc1	PHOSPHO1 inh 97
COc1ccccc1CNC(=O)CCCc1nnc2n(C)c(=O)c3sccc3n12	none
O=C1CCc2ccc(NS(=O)(=O)c3ccc(F)cc3)cc2N1	none
COc1ccc(N2CCc3c(C)nc4c(OC)cccc4c32)cc1	VIM-2 inhibitor 12
CNc1ccc(/C=C(\CCC(=O)O)c2nc3ccccc3s2)cc1[N+](=O)[O-]	VIM-2 inhibitor 11.3
CNC(=O)c1c(NC(=O)c2ccc(S(=O)(=O)N3CCCCC3)cc2)sc2c1CCN(C(C)C)C2	none
COc1ccc(CC(=O)NCC2CCCN(Cc3cccc(SC)c3)C2)cc1 (stereo unspecified)	PHOSPHO1 inh 61
COCCCN=C(c1ccco1)n1c(=S)nc(-c2ccco2)n(CCCOC)c1=S	PHOSPHO1 inh 98
CCCc1cc(=O)oc2cc(OC(C)C(=O)NCCCn3ccnc3)ccc12 (stereo unspecified)	none
COc1cc(CC(=O)NCC(C)(C)N2CCOCC2)cc(OC)c1OC	none
NS(=O)(=O)c1cccc(NC(=O)COC(=O)Cc2ccc(S(=O)(=O)N3CCCCC3)s2)c1	IMP-1 inh 5.6
Cc1nc(C)c(-c2ccc(SCc3ccccc3F)nn2)s1	none
COC(=O)c1ccc(C2/C(=C(\O)c3ccc(OC)c(C)c3)C(=O)C(=O)N2c2cc(C)on2)cc1 (stereo unspecified)	none
CCN(CC)c1ccc(SS(=O)(=O)O)cc1	PHOSPHO1 inh 106!
CCOC(=O)c1c(-c2ccncc2)csc1N	none
COc1cccc2cc(-c3nc(-c4cccs4)cs3)c(=O)oc12	HCV core dimer 51
O=C(CSc1ncc(-c2ccccc2)[nH]1)Nc1cccc(O)c1	PHOSPHO1 inh 93.5
CCCCc1nnc(NC(=O)CSCc2cc(=O)n3cc(C)sc3n2)s1	none
N#CC1=C(S)N(c2ccccc2)C(c2ccc(-c3ccc(Cl)c(Cl)c3)o2)NC1=O (stereo unspecified)	IMP-1 inh 5.2
O=c1c2c3n(c(=S)nc2[nH]n1-c1ccccc1)CCCCC3	PHOSPHO1 inh 82
Cc1cc(OCC(=O)NCc2cccnc2)c2c(C)cc(=O)oc2c1	none
O=C(O)C(Cc1ccccc1)N1C(=O)/C(=C/C=C/c2ccco2)SC1=S (stereo unspecified)	SUMO HTRF inh 73 (no result: HCV core dimer)
CC1CCN(S(=O)(=O)c2ccc(N/N=C(/C#N)C(N)=O)cc2)CC1	PHOSPHO1 inh 77
Cc1cc(SCc2cccc([N+](=O)[O-])c2)nc(=O)[nH]1	none
CCN=C1S/C(=C\c2cc(OCC)c(O)cc2Br)C(=O)N1CC	VIM-2 inhibitor 7.8
